Bioassay records deposited in PubChem by Broad Institute.
FN deposition inh: inhibitors of fibronectin matrix deposition, primary screen, AH1F cells, Alexa488-fibronectin fluorescence, plate reader. inhibition, % at 12.6 µM. AH1F fibroblasts, overnight. 350,000 compounds, 0.086% hits;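 active = mean inhibition across replicates of 30% or more, regardless of how many single replicates reach that level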;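 note: positive control wells lacked labelled fibronectin entirely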
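Assay system: AH1F fibroblasts assembling fluorescent fibronectin matrix; Amount: 10000 AH1F cells per well; Buffer or medium: DMEM, 2% serum; Probe or stimulus: Alexa488-fibronectin, 24 nM final in well; Doses: single compound dose, delivered by pin transfer; Incubation: 1 h adhesion, overnight exposure; Measured by: fluorescence 485/525 nm; Read-out: fibronectin deposition inhibition.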
Statin myotox sup: suppressors of statin myotoxicity in C2C12 myotubes, primary screen, cell-based, single point, plate reader. C2C12 myotubes + simvastatin, ATP luminescence, 48 h; scaled: DMSO 0, geranylgeraniol control 100. rescue of ATP level, % at 7.49 µM. 330,000 compounds, 0.78% hits. AID 602340, 2012;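 active = mean ATP rescue above about 67%, or every replicate alone reaching that limit, limit read from the data, passing the limit was not always enough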;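 note: myotubes were challenged with 10 µM simvastatin during compound exposure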
SIRT5 inh: SIRT5 desuccinylase inhibitors, primary screen, biochemical, fluorescence imaging, single point, set 5 | 330,000 compounds, 1.1% hits | inhibition, % at 15 µM | Purified SirT5, succinyl-peptide AMC, trypsin-coupled fluorescence; in the data active = inhibition above about 15%
Target sequence (Q9NXA8 whole entry, looked up): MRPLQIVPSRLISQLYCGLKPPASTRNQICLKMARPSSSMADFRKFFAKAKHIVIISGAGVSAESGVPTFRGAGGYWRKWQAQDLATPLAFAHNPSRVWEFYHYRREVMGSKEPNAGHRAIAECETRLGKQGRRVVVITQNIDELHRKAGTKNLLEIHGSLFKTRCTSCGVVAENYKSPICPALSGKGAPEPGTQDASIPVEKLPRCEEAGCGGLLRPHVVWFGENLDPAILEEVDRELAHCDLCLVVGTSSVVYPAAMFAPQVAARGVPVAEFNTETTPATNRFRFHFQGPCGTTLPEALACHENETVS
FGF22 binding: binders of human FGF22 protein, primary screen, FGF22 synaptogenesis inhibitor project, biophysical, thermal shift, single point; recombinant FGF22 thermal shift, SYPRO orange fluorescence; percent of sucrose octasulfate shift, DMSO zero; Fibroblast growth factor 22 (Homo sapiens), Q9HCT0; 340,000 compounds, 1.5% hits; activity (Tm shift, normalised), % at 9.99 µM; AID 651658, 2012;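 active = mean Tm shift, scaled 0 neutral to 100 positive control, at about 1.3% or above, every replicate too, limit read from the data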
Target sequence (Q9HCT0 whole entry, looked up): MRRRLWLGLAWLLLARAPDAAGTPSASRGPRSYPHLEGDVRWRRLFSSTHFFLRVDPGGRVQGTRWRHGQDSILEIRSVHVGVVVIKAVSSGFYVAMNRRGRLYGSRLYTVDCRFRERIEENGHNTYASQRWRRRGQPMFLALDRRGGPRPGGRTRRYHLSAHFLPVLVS
E-sel inducer: E-selectin induction in HUVECs, primary screen, imaging, HUVEC, immunofluorescence imaging, single point. P16581. normalized: neutral wells 0, TNF-alpha wells 100. activation, % at 7.58 µM. 260,000 compounds, 0.37% hits. AID 686992, 2013;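 active = mean E-selectin-positive cell signal at least 10% of the positive control, reached in at least 60% of replicates, without over 20% cell loss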
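Assay system: HUVEC, human umbilical vein endothelial cells / Amount: 3,000 HUVEC/well / Controls: TNF-alpha positive control, DMSO neutral control / Compound dosing: single concentration / Medium: EGM-2 over gelatin coat / Evaluation: percent E-selectin-positive cells / Signal: immunofluorescence imaging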
rRNA inh HTS: reduced GFP signal of wild-type E. coli, primary screen, bacterial rRNA inhibitor project, GFP/RFP fluorescence, OD600, single point. E. coli WT GFP vs humanized-ribosome RFP mutants, 24 h; active compounds read low; DMSO median 0, no signal -100. GFP signal change (wild-type ribosome), % (test concentration not listed). 350,000 compounds, 1.6% hits;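 active = significant combined selectivity score with lowered wild-type GFP, culture density cut under 30%, mutant RFP and density less affected; inactive = any of these conditions unmet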
* = called active by the depositor; ? = inconclusive; . = not tested or not shown; ! = not confirmed by another sample. A selection: hits, their analogues and other compounds. The true share with any hit is near 4%.

SMILES	FN deposition inh	Statin myotox sup	SIRT5 inh	FGF22 binding	E-sel inducer	rRNA inh HTS
C[C@H](CO)N1C[C@H](C)[C@H](CN(C)Cc2ccc(C(F)(F)F)cc2)Oc2c(NC(=O)Nc3cccc4ccccc34)cccc2C1=O	.	81.4*	4.0	-0.8	-7.8	1.2
COc1cccc(N2C(=O)C3C(C2=O)C3(c2ccccc2)c2ccccc2)c1 (centres undefined)	-5.6	-1.8	-3.7	-0.3	0.1	-33.0*
CC(C)NC(=O)N[C@H]1CC[C@@H](CCNC(=O)C2CCCC2)O[C@H]1CO	-0.4	-0.5	-6.0	.	0.3	4.3
CCN(C(=O)Nc1cccc(Cl)c1)c1ccccc1	-10.5	7.6	0.8	0.1	.	0.1
CO[C@@H]1CN(C)C(=O)c2cc(NC(C)=O)ccc2OC[C@@H](C)N(CCC(F)(F)F)C[C@H]1C	1.4	-2.3	10.4	0.0	-0.1	-2.8
CN(C)CCCNC(=O)[C@@H]1[C@@H](CO)[C@@H]2Cn3c(ccc(C4=CCCCC4)c3=O)[C@H]1N2Cc1cocn1	.	13.1	-41.3	-0.1	0.7	-0.7
COc1cccc(S(=O)(=O)N[C@H]2CC[C@H](CC(=O)NCc3ccncc3)O[C@@H]2CO)c1	4.1	1.1	-1.2	-0.1	-0.3	3.7
COCC(=O)Nc1ccc2c(c1)C(=O)N(C)[C@H]1CC[C@H](CC(=O)OC)O[C@@H]1CO2	2.9	.	-2.6	.	0.1	0.9
COc1ccccc1N1CCN(CCOc2c(OC)cccc2OC)CC1	6.7	.	.	.	.	.
COc1ccc(S(=O)(=O)Nc2ccc3c(c2)C(=O)N([C@H](C)CO)C[C@H](C)[C@@H](CN(C)S(=O)(=O)c2ccc(Cl)cc2)OCCCC[C@H](C)O3)cc1	0.1	.	0.1	0.1	0.1	-4.3
Cc1noc(C)c1S(=O)(=O)Nc1ccc2c(c1)CC(=O)N([C@@H](C)CO)C[C@H](C)[C@@H](CN(C)Cc1ccc(Cl)c(Cl)c1)O2	-3.4	78.6*	2.7	-0.7	-0.1	-1.6
O=C1NC(=S)S/C1=C\C=C\c1ccc([N+](=O)[O-])o1	-1.8	.	25.3*	0.5	248.1*	-59.6
Cc1cc(Cl)cc2sc(=S)[nH]c12	-2.4	-1.2	-1.3	-0.3	1.5	-23.5
CCN1[C@@H]2c3ccc(-c4ccccc4)c(=O)n3C[C@@H]2[C@@H](CO)[C@@H]1C(=O)NCc1ccccc1	.	0.2	21.9*	0.0	0.4	-3.5
C[C@@H]1CN([C@H](C)CO)C(=O)c2cc(C#CCN(C)C)cnc2O[C@@H]1CN(C)Cc1ccccc1F	-18.5	10.3	-0.2	0.1	0.4	-1.2
COCC(=O)N(C)C[C@H]1Oc2cc(-c3ccc(C#N)cc3)ccc2S(=O)(=O)N([C@H](C)CO)C[C@H]1C	1.7	1.8	-1.9	-0.1	0.9	0.0
COc1ccc(S(=O)(=O)N(CC(C)C)CC(C)C)c2cccnc12	-3.5	154.2*	-1.0	0.1	0.0	-16.2
O=C(C[C@H]1C=C[C@@H](NC(=O)c2cccnc2)[C@@H](CO)O1)NCc1ccncn1	-16.2	.	2.5	.	-0.4	1.1
COc1ccccc1N1CCN(C(=O)C(=O)N/N=C/c2cccc(O)c2)CC1	-9.8	95.7*	.	.	.	.
CO[C@H]1CN(C)C(=O)c2ccc(NS(C)(=O)=O)cc2OC[C@H](C)N(C(=O)C2CCC2)C[C@@H]1C	-8.6	1.7	-2.9	0.0	0.1	1.4
COc1cc(CNCCc2c[nH]c3ccccc23)cc(Cl)c1OCC(N)=O	-3.3	.	1.5	43.5*	0.3	.
Oc1ccc(-c2cn3c(n2)SCC3)cc1	.	97.3*	.	.	.	.
CN(Cc1ccccc1)C(=O)c1nc2ccccn2c1CN1CCC(N2CCOCC2)CC1	7.9	.	15.0*	0.3	2.9	-1.7
Cc1ccc(C)c(OCc2cc(C(=O)N3CC[C@@H]4CCCC[C@H]4C3)no2)c1	-3.3	-5.6	-0.4	0.3	0.6	15.0
Cc1cc(Cc2ccc(N)c(C)c2)ccc1N	-23.1	.	-1.1	0.2	10.8	5.8
SMILES	FN deposition inh	Statin myotox sup	SIRT5 inh	FGF22 binding	E-sel inducer	rRNA inh HTS
Cc1cccc2c1NC(=O)C2=Nc1ccc(Cl)cc1	4.3	8.4	4.8	0.0	.	-19.4*
CCOc1ccc(CNn2cnnc2)cc1	-3.6	-0.7	0.7	-0.1	.	-4.3
C[C@H]1CN([C@@H](C)CO)C(=O)c2cc(NC(=O)CCCCCC(=O)Nc3ccccc3N)ccc2O[C@H]1CN(C)C(=O)Nc1ccc(C(F)(F)F)cc1	-6.6	41.3	.	0.1	0.4	1.3
Cc1cccc(NC(=O)C(=O)N/N=C/c2ccncc2)c1	-4.3	.	0.8	43.5*	.	.
CCOC(=O)/C(C)=N/Nc1nc(-c2ccc(NC(C)=O)cc2)cs1	-2.9	.	4.1	0.2	0.2	-26.9*
Cc1ccnc(NC(=O)c2cccc([N+](=O)[O-])c2C)c1	-1.0	.	-0.8	43.2*	0.0	7.7
Cc1ccc(S(=O)(=O)Nc2ccc3c(c2)C(=O)N(C)[C@@H]2CC[C@H](CC(=O)NCCc4ccncc4)O[C@H]2CO3)cc1	-2.7	14.1	-0.1	0.1	0.4	-2.9
CO[C@H]1CN(C)C(=O)c2cc(NC(=O)Cc3ccccc3)ccc2OC[C@H](C)N(C(C)=O)C[C@H]1C	-5.6	-11.3	-1.4	0.2	-0.2	-0.5
Cc1ccc(OCC(=O)Nn2c(C)nc3ccccc3c2=O)c(C(C)C)c1	.	-11.8	-1.0	0.1	.	-22.2*
COc1ccc(C(=O)NC(=S)N2CCCc3ccccc32)cc1OC	.	6.4	112.3*	-0.2	.	-20.3
CCOc1ccccc1C(=O)N[C@H](C(=O)NCc1ccccc1)C(C)C	.	.	-2.2	43.2*	.	9.9
C/C(N)=C(/C#N)C(=O)CSc1nnc(NC(C)C)s1	-12.8	.	.	.	.	.
CC(CCCN(C)C)C(Cc1ccccc1)c1ccccc1 (centres undefined)	5.1	.	-7.3	-0.1	0.0	-47.5*
C[C@@H]1CN([C@H](C)CO)S(=O)(=O)c2ccc(C#Cc3ccccc3F)cc2O[C@@H]1CN(C)C(=O)Cc1ccccc1	20.0	-13.0	19.6*!	0.1	-0.2	4.5
Nc1nonc1-n1nnc(C(=O)N/N=C/c2cccs2)c1CSc1ccccc1	6.1	-15.7	-5.1	0.2	.	0.2
CN(C)C(=O)C[C@H]1C[C@H]2c3cc(NC(=O)c4cccnc4)ccc3O[C@H]2[C@H](CO)O1	5.1	1.3	0.9	-0.1	0.1	1.6
O=C(NCCc1ccccc1)c1n[nH]c(=O)c2ccccc12	-19.4	1.3	5.7	43.2*	.	7.4
C[C@H]1CN([C@@H](C)CO)C(=O)Cc2cc(NC(=O)CCCCCC(=O)Nc3ccccc3N)ccc2O[C@@H]1CN(C)CC1CCCCC1	-11.4	?	8.0	0.0	0.3	1.1
COc1cc(/C=C2\SC(=O)N(CC(=O)Nc3ccc(C)cc3)C2=O)cc(Cl)c1OCC(=O)O	0.8	0.3	2.8	.	.	0.1
O=c1c2ccccc2n(Cc2ccccc2F)c(=O)n1Cc1ccccc1F	-5.7	.	.	.	.	.
O=C(O)CSCC(=O)N(Cc1ccccc1)c1nc(-c2ccccc2)c(-c2ccccc2)s1	-6.7	0.8	17.2*	.	.	-6.9
O=C(c1ccccc1)N1CC2(C1)[C@@H](c1ccccc1)[C@@H](CO)N2Cc1cc(F)ccc1F	.	.	5.7	-0.5	-0.3	-17.6
C[C@@H]1CCCCO[C@H](CN(C)Cc2ccccc2)[C@@H](C)CN([C@@H](C)CO)C(=O)c2cc(NS(C)(=O)=O)ccc2O1	.	12.9	-0.6	-0.1	0.1	4.6
